For 2 compounds, inhibition results are on record in PubChem BioAssay AID463132 (The Scripps Research Institute Molecular Screening Center, 2010).

The structures appear in SMILES notation.

The assay addresses Protein phosphatase methylesterase 1 (Homo sapiens) (UniProt Q9Y570). Briefly: PME-1 inhibitors blocking PP2A demethylation, late-stage follow-up, HeLa cells, western blot, powder samples (AID 463132). As to conditions: demethylated PP2A western blot, 1 h, at 0.5 µM, active compounds read high. The method, boiled down:
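Test system: HeLa cells, endogenous PME-1 | Dosing: Single compound dose of 0.5 µM | Times: 1 h compound treatment, 37 °C | Technique: HRP-antibody immunoblot, chemiluminescence | Measure: % inhibition of PP2A demethylation signal | Controls: High DMSO cells, low empty blot region | Medium: FCS-supplemented medium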

Protein phosphatase methylesterase 1 (Homo sapiens), sequence (Q9Y570 whole entry, looked up): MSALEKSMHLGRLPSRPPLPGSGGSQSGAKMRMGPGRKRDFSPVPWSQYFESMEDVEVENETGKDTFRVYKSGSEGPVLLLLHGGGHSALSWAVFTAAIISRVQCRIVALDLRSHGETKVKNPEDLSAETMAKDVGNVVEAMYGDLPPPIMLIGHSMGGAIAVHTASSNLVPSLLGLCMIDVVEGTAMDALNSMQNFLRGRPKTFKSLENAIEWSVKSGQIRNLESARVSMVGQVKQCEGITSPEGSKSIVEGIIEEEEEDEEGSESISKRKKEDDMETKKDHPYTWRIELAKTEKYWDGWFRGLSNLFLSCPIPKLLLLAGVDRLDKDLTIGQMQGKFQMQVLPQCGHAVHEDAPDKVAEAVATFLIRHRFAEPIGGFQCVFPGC

In general, inhibition refers to the share of the control response that was lost under treatment. For the compound `COC(=O)N1C(=O)[C@](c2ccccc2)(C2CCCC2)N1C(=O)OC`, the inhibition is 85%.
In the case of `COC(=O)N1C(=O)[C@](c2ccccc2)(C2CCCCC2)N1C(=O)OC` it was 85%.
